Experimental data as given in ChEMBL document CHEMBL1124204, “Thiophene systems. 9. Thienopyrimidinedione derivatives as potential antihypertensive agents” (1988).

What was measured:
Rattus norvegicus [1] = experiment: Evaluated for blood pressure lowering activity in spontaneously hypertensive rats (maximum change of systolic blood pressure (SBP)) at a dose of 2.5 mg/kg; type: functional, Artery
Method in brief: (§1)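 Adult male SHR, conscious, restrained in a chamber at 32 °C. SBP measured indirectly by tail cuff with a pneumatic pulse transducer. After baseline, groups of 4–6 received a single oral gavage dose or vehicle (0.5% methylcellulose). SBP was read at 0.5, 1, 2, 3 and 4 h, and the maximum SBP change ± SEM was reported against the vehicle effect.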

Rattus norvegicus [2] = experiment: Evaluated for blood pressure lowering activity in the conscious spontaneously hypertensive rats (SHR) (time to peak (h)) at a dose of 2.5 mg/kg; type: functional
Method in brief: (§2)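 Conscious adult male SHR in restrainers at 32 °C, with tail-cuff and pulse-transducer SBP recording. Groups of 4–6 got a single gavage dose in 0.5% methylcellulose or vehicle alone. SBP was sampled at 0.5, 1, 2, 3 and 4 h post-dose, and the time (h) at which the peak SBP change occurred was recorded.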

Rattus norvegicus [3] = experiment: Evaluated for blood pressure lowering activity in the conscious spontaneously hypertensive rats (SHR) (time to peak (h)) at a dose of 5 mg/kg; type: functional; method in brief: as §2
Rattus norvegicus [4] = experiment: Evaluated for blood pressure lowering activity in spontaneously hypertensive rats (maximum change of systolic blood pressure (SBP)) at a dose of 5 mg/kg; type: functional, Artery; method in brief: as §1
Rattus norvegicus [5] = experiment: Evaluated for blood pressure lowering activity in spontaneously hypertensive rats (maximum change of systolic blood pressure (SBP)) at a dose of 10 mg/kg; type: functional, Artery; method in brief: as §1
Rattus norvegicus [6] = experiment: Time to peak fall in systolic blood pressure in spontaneously hypertensive rats after oral administration of 10 mg/kg of the compound
Rattus norvegicus [7] = experiment: Time to reach peak blood pressure lowering effect in spontaneously hypertensive rats after oral administration of 2.5 mg/kg of the compound
Rattus norvegicus [8] = species: Rattus norvegicus; experiment: Peroral dose required to produce a 50 mmHg drop in systolic blood pressure (SBP) in the spontaneously hypertensive rats; type: functional; settings: Artery, po
Method in brief: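 Adult male SHR, conscious, tail-cuff indirect SBP at 32 °C. Groups of 4–6 were given single oral gavage doses of 0.5–20 mg/kg in 0.5% methylcellulose, with SBP followed over 4 h. The dose giving a 50 mmHg SBP fall (ED50SBP, mg/kg po) was calculated by regression analysis with 95% fiducial limits; n = animals tested.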

Rattus norvegicus [9] = experiment: Intravenous dose required to produce a 50% inhibition of the phenylephrine pressor response in the spontaneously hypertensive rats; type: functional
Method in brief: (§3)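 Adult male SHR, anesthetized and bilaterally vagotomized. A carotid artery was cannulated for mean arterial pressure and a jugular vein for iv dosing. Phenylephrine pressor responses were measured before and after antagonist. The iv dose (μg/kg) giving 50% inhibition of the pressor response (ED50) was reported with fiducial limits.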

Rattus norvegicus [10] = experiment: Evaluated for blood pressure lowering activity in the conscious spontaneously hypertensive rats (SHR) (time to peak (h)) at a dose of 1.25 mg/kg; type: functional; method in brief: as §2
Canis familiaris = experiment: Intravenous dose required to produce a 20-fold rightward shift in the phenylephrine dose-response curve in the dog; type: functional, Canis lupus familiaris
Method in brief: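 Mongrel dogs, anesthetized and bilaterally vagotomized. Mean arterial pressure was recorded via carotid cannula, and drug was given iv through the jugular vein. Phenylephrine dose–response curves were run before and after antagonist. The iv dose (μg/kg) producing a 20-fold rightward shift (DR20) was calculated; n = animals tested.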

Rattus norvegicus [11] = experiment: Evaluated for blood pressure lowering activity in spontaneously hypertensive rats (maximum change of systolic blood pressure (SBP)) at a dose of 1.25 mg/kg; type: functional, Artery; method in brief: as §1
Rattus norvegicus [12] = experiment: Time to peak fall in systolic blood pressure in spontaneously hypertensive rats after oral administration of 1.25 mg/kg of the compound
Rattus norvegicus [13] = experiment: Evaluated for blood pressure lowering activity in the conscious spontaneously hypertensive rats (SHR) (time to peak (h)) at a dose of 10 mg/kg; type: functional; method in brief: as §2
Rattus norvegicus [14] = experiment: Intravenous dose required to produce 50% inhibition of the phenylephrine pressor response in the spontaneously hypertensive rats; type: functional; method in brief: as §3

Structure (SMILES): COc1ccc(C(=O)n2c(=O)n(CCN3CCN(c4ccccc4OC)CC3)c(=O)c3cscc32)cc1
- Delta SBP (Rattus norvegicus [1]): -59 mmHg
- Time (Rattus norvegicus [2]): 2 h

Structure (SMILES): CCCCCC(=O)n1c(=O)n(CCN2CCN(c3ccccc3OC)CC2)c(=O)c2cscc21
- Time (Rattus norvegicus [3]): 0.5 h
- Delta SBP (Rattus norvegicus [4]): -42 mmHg

Structure (SMILES): COc1ccccc1N1CCN(CCn2c(=O)c3cscc3n(C(=O)c3ccccc3)c2=O)CC1
- Time (Rattus norvegicus [3]): 1 h
- Delta SBP (Rattus norvegicus [4]): -68 mmHg

Structure (SMILES): COC(=O)CCn1c(=O)n(CCN2CCN(c3ccccc3OC)CC2)c(=O)c2cscc21
- Delta SBP (Rattus norvegicus [5]): -55 mmHg
- Time (Rattus norvegicus [6]): 1 h

Structure (SMILES): COc1ccc(N2CCN(CCn3c(=O)[nH]c4cscc4c3=O)CC2)cc1
- Delta SBP (Rattus norvegicus [5]): -51 mmHg
- Time (Rattus norvegicus [6]): 0.5 h

Structure (SMILES): COc1ccccc1N1CCN(CCn2c(=O)c3cscc3n(C(C)=O)c2=O)CC1
- Delta SBP (Rattus norvegicus [1]): -44 mmHg
- Time (Rattus norvegicus [2]): 0.5 h

Structure (SMILES): CCOC(=O)n1c(=O)n(CCN2CCN(c3ccccc3OC)CC2)c(=O)c2sccc21
- Delta SBP (Rattus norvegicus [1]): -30 mmHg
- Time (Rattus norvegicus [2]): 0.5 h

Structure (SMILES): COc1ccccc1N1CCN(CCn2c(=O)c3sccc3n(C(C)=O)c2=O)CC1
- Time (Rattus norvegicus [3]): 0.5 h
- Delta SBP (Rattus norvegicus [4]): -58 mmHg

Structure (SMILES): O=c1[nH]c2sccc2c(=O)n1CCN1CCN(c2ccccc2)CC1
- Delta SBP (Rattus norvegicus [5]): -45 mmHg
- Time (Rattus norvegicus [6]): 1 h

Structure (SMILES): COc1ccccc1N1CCN(CCn2c(=O)[nH]c3c(Cl)scc3c2=O)CC1
- Time (Rattus norvegicus [7]): 0.5 h
- Delta SBP (Rattus norvegicus [1]): -75 mmHg

Structure (SMILES): COc1ccccc1N1CCN(CCn2c(=O)c3cscc3n(C(=O)c3ccc(Cl)cc3)c2=O)CC1
- Time (Rattus norvegicus [3]): 1 h
- Delta SBP (Rattus norvegicus [4]): -14 mmHg

Structure (SMILES): COc1ccccc1N1CCN(CCn2c(=O)[nH]c3ccccc3c2=O)CC1
- ED50 (Rattus norvegicus [8]): 0.54 mg/kg
- ED50 (Rattus norvegicus [9]): 0.0033 mg/kg
- Time (Rattus norvegicus [10]): 0.5 h
- DR20 (Canis familiaris): 10 µg/kg
- Delta SBP (Rattus norvegicus [11]): -54 mmHg

Structure (SMILES): COc1ccccc1N1CCN(CCn2c(=O)c3ccsc3n(C)c2=O)CC1
- Time (Rattus norvegicus [12]): 0.5 h
- Delta SBP (Rattus norvegicus [11]): -28 mmHg

Structure (SMILES): COc1ccccc1N1CCN(CCn2c(=O)[nH]c3ccsc3c2=O)CC1
- ED50 (Rattus norvegicus [8]): 0.19 mg/kg
- Time (Rattus norvegicus [12]): 0.5 h
- ED50 (Rattus norvegicus [9]): 0.0021 mg/kg
- DR20 (Canis familiaris): 4 µg/kg
- Delta SBP (Rattus norvegicus [11]): -74 mmHg

Structure (SMILES): COc1ccc(N2CCN(CCn3c(=O)[nH]c4ccsc4c3=O)CC2)cc1
- Delta SBP (Rattus norvegicus [5]): -68 mmHg
- Time (Rattus norvegicus [6]): 1 h

Structure (SMILES): COc1cccc(N2CCN(CCn3c(=O)[nH]c4ccsc4c3=O)CC2)c1
- Time (Rattus norvegicus [7]): 1 h
- Delta SBP (Rattus norvegicus [1]): -28 mmHg

Structure (SMILES): O=c1[nH]c2cscc2c(=O)n1CCN1CCN(c2cccc(Cl)c2)CC1
- Delta SBP (Rattus norvegicus [5]): -20 mmHg
- Time (Rattus norvegicus [13]): 2 h

Structure (SMILES): COc1ccccc1N1CCN(CCCn2c(=O)[nH]c3cscc3c2=O)CC1
- Delta SBP (Rattus norvegicus [5]): -38 mmHg
- Time (Rattus norvegicus [6]): 1 h

Structure (SMILES): O=c1[nH]c2cscc2c(=O)n1CCN1CCN(c2ccccc2Cl)CC1
- Time (Rattus norvegicus [12]): 0.5 h
- Delta SBP (Rattus norvegicus [11]): -51 mmHg

Structure (SMILES): O=c1[nH]c2ccsc2c(=O)n1CCN1CCN(c2ccccc2Cl)CC1
- Time (Rattus norvegicus [12]): 0.5 h
- Delta SBP (Rattus norvegicus [11]): -30 mmHg

Structure (SMILES): COc1ccccc1N1CCN(CCn2c(=O)c3cscc3n(C)c2=O)CC1
- Time (Rattus norvegicus [12]): 0.5 h
- Delta SBP (Rattus norvegicus [11]): -67 mmHg

Structure (SMILES): O=c1[nH]c2ccsc2c(=O)n1CCN1CCN(c2ccccc2)CC1
- Delta SBP (Rattus norvegicus [5]): -48 mmHg
- Time (Rattus norvegicus [6]): 0.5 h

Structure (SMILES): COc1ccccc1N1CCN(CCn2c(=O)[nH]c3sc(Cl)cc3c2=O)CC1
- Time (Rattus norvegicus [12]): 0.5 h
- Delta SBP (Rattus norvegicus [11]): -25 mmHg

Structure (SMILES): CCCCn1c(=O)n(CCN2CCN(c3ccccc3OC)CC2)c(=O)c2sccc21
- Time (Rattus norvegicus [12]): 0.5 h
- Delta SBP (Rattus norvegicus [11]): -28 mmHg

Structure (SMILES): Cc1ccccc1N1CCN(CCn2c(=O)[nH]c3sccc3c2=O)CC1
- Delta SBP (Rattus norvegicus [5]): -70 mmHg
- Time (Rattus norvegicus [6]): 0.5 h

Structure (SMILES): COc1cc2nc(N3CCN(C(=O)c4ccco4)CC3)nc(N)c2cc1OC [PRAZOSIN]
- ED50 (Rattus norvegicus [8]): 0.22 mg/kg
- Time (Rattus norvegicus [10]): 0.5 h
- ED50 (Rattus norvegicus [14]): 0.0104 mg/kg
- DR20 (Canis familiaris): 300 µg/kg
- Delta SBP (Rattus norvegicus [11]): -60 mmHg
